In one assay the test system is HEK293. Kind of assay: Cytotoxicity against HEK293 cells assessed as cell survival after 24 hrs by MTT assay. The class given is cell-based. The conditions noted are these: Homo sapiens, HEK293, 24 h. The gist of the method:
(§1)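 HEK 293 (normal) and A549 (cancer) cells seeded at 1×10^4 cells/well in DMEM with 10% FBS, grown 24 h at 37 °C under CO₂, then exposed to compounds alongside vehicle control for 24 h. MTT (5 mg/mL, 10 µl) added for 4 h, formazan dissolved in DMSO, absorbance read at 540 nm. Survival relative to control cells; EC₅₀ by probit analysis.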
Background: Formazan colour is commonly taken as a measure of viable cells.

The test system of a further assay is A549. The assay can be described thus: Cytotoxicity against human A549 cells assessed as cell survival after 24 hrs by MTT assay. Type of assay: cell-based. The conditions noted are these: A549, 24 h. The gist of the method:
as §1

For assay [1], the target named is T1, Angiotensin-converting enzyme (Oryctolagus cuniculus, UniProt P12822).
T1 sequence (P12822 whole entry): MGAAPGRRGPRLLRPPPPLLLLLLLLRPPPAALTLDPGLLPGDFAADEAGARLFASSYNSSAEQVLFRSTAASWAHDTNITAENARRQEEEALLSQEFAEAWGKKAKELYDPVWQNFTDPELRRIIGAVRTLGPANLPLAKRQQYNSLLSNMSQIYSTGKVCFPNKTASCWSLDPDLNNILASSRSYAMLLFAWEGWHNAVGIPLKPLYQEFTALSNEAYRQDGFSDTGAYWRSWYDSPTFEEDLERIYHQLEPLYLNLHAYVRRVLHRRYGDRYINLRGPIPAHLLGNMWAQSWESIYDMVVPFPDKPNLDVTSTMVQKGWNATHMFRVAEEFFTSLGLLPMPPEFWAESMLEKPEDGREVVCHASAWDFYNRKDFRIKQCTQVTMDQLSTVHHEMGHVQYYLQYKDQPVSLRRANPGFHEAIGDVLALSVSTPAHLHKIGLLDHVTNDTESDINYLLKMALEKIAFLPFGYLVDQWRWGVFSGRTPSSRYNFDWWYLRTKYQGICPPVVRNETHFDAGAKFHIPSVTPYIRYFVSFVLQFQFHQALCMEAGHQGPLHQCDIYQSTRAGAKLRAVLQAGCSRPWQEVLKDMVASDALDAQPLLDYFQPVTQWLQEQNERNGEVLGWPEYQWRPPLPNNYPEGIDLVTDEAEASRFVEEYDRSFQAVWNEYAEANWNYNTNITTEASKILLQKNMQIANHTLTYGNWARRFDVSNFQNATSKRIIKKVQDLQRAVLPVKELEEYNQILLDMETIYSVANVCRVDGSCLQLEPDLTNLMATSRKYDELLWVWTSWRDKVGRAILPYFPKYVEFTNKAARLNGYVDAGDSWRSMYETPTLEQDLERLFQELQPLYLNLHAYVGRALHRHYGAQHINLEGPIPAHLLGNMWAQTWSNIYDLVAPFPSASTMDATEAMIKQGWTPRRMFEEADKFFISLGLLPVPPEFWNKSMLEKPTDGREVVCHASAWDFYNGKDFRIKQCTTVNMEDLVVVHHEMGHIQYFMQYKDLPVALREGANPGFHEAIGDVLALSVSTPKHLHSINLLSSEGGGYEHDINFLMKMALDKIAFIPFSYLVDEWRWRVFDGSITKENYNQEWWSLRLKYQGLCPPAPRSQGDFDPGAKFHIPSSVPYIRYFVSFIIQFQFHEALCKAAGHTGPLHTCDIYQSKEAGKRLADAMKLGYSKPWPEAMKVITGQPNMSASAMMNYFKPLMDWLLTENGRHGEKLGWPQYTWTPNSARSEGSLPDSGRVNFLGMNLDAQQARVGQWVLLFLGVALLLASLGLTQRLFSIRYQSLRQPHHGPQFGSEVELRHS
Kind of assay: Inhibition of rabbit lung ACE assessed as hydrolysis of hippuryl-histidyl-leucine to hippuric acid and histidyl-leucine after 30 mins. The gist of the method:
(§2)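 Enzyme is the supernatant of rabbit lung acetone powder homogenized in 0.05 M sodium borate pH 8.2 with 0.3 M NaCl and 0.5% Triton X-100 at 4 °C, spun 15,000 rpm for 60 min. Reaction uses borate/NaCl buffer and 5 mM HHL stock, 30 min at 37 °C. Hippuric acid read colorimetrically at 410 nm, in triplicate. % inhibition = 100 − (A_test/A_control)×100. Single-point screen at 1.0 µM; IC₅₀ from plots of % inhibition against serial concentrations.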

For assay [2], the target named is T2, Angiotensin-converting enzyme (Oryctolagus cuniculus) (UniProt P12822).
T2 sequence (whole entry): T1 sequence (P12822 whole entry)
Kind of assay: Inhibition of rabbit lung ACE assessed as hydrolysis of hippuryl-histidyl-leucine to hippuric acid and histidyl-leucine at 1 uM after 30 mins relative to control. The gist of the method:
as §2

A short description of assay [3]: Ratio of IC50 for rabbit lung ACE to IC50 for human A549 cells.
Assay [4] can be described thus: Ratio of IC50 for rabbit lung ACE to IC50 for HEK293 cells.

What is called IC50 is the point on the concentration scale where inhibition reaches its midpoint. As a reminder, the inhibition is the change of the read-out against control, counted positive when it falls.

The structures appear in SMILES notation.

Turning to `CCOC(=O)[C@H](CCc1ccccc1)N[C@@H](C)C(=O)N1[C@H](C(=O)O)C[C@@H]2CCC[C@@H]21` [RAMIPRIL], the IC50 in the assay with HEK293 turned out to be 414 µM; in the assay on A549, 392 µM; in assay [1] it was 253 nM.

As for `O=C1[C@@H]2C[C@@H](O)CN2C(=O)c2ccccc2N1Cc1ccc(Cl)c(F)c1`, the inhibition in assay [2] worked out at 28%.

`Nc1ccc(CN2C(=O)[C@@H]3C[C@@H](O)CN3C(=O)c3ccccc32)cc1`: the inhibition in assay [2] turned out to be 28%.

In the case of `O=C(CN1C(=O)[C@@H]2C[C@@H](O)CN2C(=O)c2ccccc21)c1ccc(Br)cc1`, the inhibition in assay [2] was determined as 28%.

In the case of `COc1cccc(CN2C(=O)[C@@H]3C[C@@H](O)CN3C(=O)c3ccccc32)c1`, the inhibition in assay [2] was determined as 28%.

For the molecule `O=C1[C@@H]2C[C@@H](O)CN2C(=O)c2ccccc2N1Cc1ccc([N+](=O)[O-])cc1`, in assay [2], the inhibition stood at 28%.

On to `COc1cc(CN2C(=O)[C@@H]3C[C@@H](O)CN3C(=O)c3ccccc32)cc(OC)c1OC`, for which the values for the IC50 (in the assay with HEK293; in the assay on A549; in assay [1]) were 331 µM, 419 µM and 376 nM, respectively. For the same molecule, the “Ratio IC50” value in assay [3] and in assay [4] was 1000 throughout. Besides, the inhibition in assay [2] came to 91%.

Take `O=C1[C@@H]2C[C@@H](O)CN2C(=O)c2ccccc2N1Cc1cccc2c1oc1ccccc12`: in assay [2], the inhibition worked out at 28%.

With `O=C1[C@@H]2C[C@@H](O)CN2C(=O)c2ccccc2N1Cc1cccc(Br)c1`, the values for the IC50 (in the assay on HEK293; with A549; in assay [1]) were 398 µM, 400 µM and 418 nM, respectively. For the same molecule, the “Ratio IC50” value in assay [3] and in assay [4] was 1000 throughout. Besides, the inhibition in assay [2] was 86%.

For the molecule `O=C1[C@@H]2C[C@@H](O)CN2C(=O)c2ccccc2N1Cc1c(F)c(F)c(F)c(F)c1F`, in assay [2], the inhibition was determined as 28%.

As for `CN1C(=O)[C@@H]2C[C@@H](O)CN2C(=O)c2ccccc21`, the inhibition in assay [2] turned out to be 28%.

For the molecule `O=C1Nc2ccccc2C(=O)N2C[C@H](O)C[C@@H]12`, the inhibition in assay [2] was found to be 57%.

For the molecule `O=C1[C@@H]2C[C@@H](O)CN2C(=O)c2ccccc2N1Cc1ccc([N+](=O)[O-])c(Cl)c1`, in assay [2], the inhibition was 28%.

As for `COC(=O)c1ccc(CN2C(=O)[C@@H]3C[C@@H](O)CN3C(=O)c3ccccc32)cc1`, the inhibition in assay [2] worked out at 28%.

As for `CC(=O)CN1C(=O)[C@@H]2C[C@@H](O)CN2C(=O)c2ccccc21`, the inhibition in assay [2] was 28%.

With `O=C1[C@@H]2C[C@@H](O)CN2C(=O)c2ccccc2N1Cc1ccc(Br)cc1`, the values for the IC50 (in the assay with HEK293; with A549; in assay [1]) were 496 µM, 487 µM and 658 nM, respectively. The “Ratio IC50” value in assay [3] and in assay [4] was 1000 in each case. The inhibition in assay [2] stood at 75%.

For `COc1ccc(CN2C(=O)[C@@H]3C[C@@H](O)CN3C(=O)c3ccccc32)cc1`, in assay [2], the inhibition was 28%.

For `CCOC(=O)CN1C(=O)[C@@H]2C[C@@H](O)CN2C(=O)c2ccccc21`, the inhibition in assay [2] was determined as 28%.

As for `O=C(CN1C(=O)[C@@H]2C[C@@H](O)CN2C(=O)c2ccccc21)c1ccc(Cl)cc1`, the inhibition in assay [2] is 28%.

Regarding `O=C1[C@@H]2C[C@@H](O)CN2C(=O)c2ccccc2N1Cc1cc(F)cc(F)c1`, the inhibition in assay [2] was 28%.

As for `O=C1[C@@H]2C[C@@H](O)CN2C(=O)c2ccccc2N1Cc1cc(F)cc(F)c1Cl`, the inhibition in assay [2] came out at 28%.

As for `O=C1[C@@H]2C[C@@H](O)CN2C(=O)c2ccccc2N1Cc1cc(Br)cs1`, the results for the IC50 (in the assay with HEK293; with A549; in assay [1]) were 281 µM, 361 µM and 272 nM, respectively. Besides, the “Ratio IC50” value in assay [3] and in assay [4] was 1000 in each case. Further, the inhibition in assay [2] turned out to be 80%.

As to `CCOC(=O)[C@H](CCc1ccccc1)N[C@H]1CCc2ccccc2N(CC(=O)O)C1=O` [BENAZEPRIL], the half-inhibitory concentration (IC50) was found to be 301 µM with HEK293, 358 µM with A549 and 212 nM in assay [1].

With `O=C1[C@@H]2C[C@@H](O)CN2C(=O)c2ccccc2N1Cc1cccc(Cl)c1`, the inhibition in assay [2] amounted to 28%.

In the case of `NCCCC[C@H](N[C@@H](CCc1ccccc1)C(=O)O)C(=O)N1CCC[C@H]1C(=O)O` [LISINOPRIL ANHYDROUS], the IC50 was determined as 443 µM in the assay on HEK293, 307 µM in the assay with A549 and 262 nM in assay [1].

Take `O=C(O)c1ccc(CN2C(=O)[C@@H]3C[C@@H](O)CN3C(=O)c3ccccc32)cc1`: the inhibition in assay [2] is 28%.

The values are drawn from ChEMBL document CHEMBL2412986, “Design, synthesis and evaluation of novel 2-hydroxypyrrolobenzodiazepine-5,11-dione analogues as potent angiotensin converting enzyme (ACE) inhibitors” (Bioorg Med Chem, 2013).
